Source: PubChem
Most compounds without a hit are left out; they make up all but 6.3% or so of the library.
M1 antag = antagonists of rat M1 muscarinic receptor | B-score at 10 µM | CHO-M1 cells, Fluo-4 calcium, ACh EC80 antagonist mode; active compounds read low | P08482 | 64,000 tested, 3.4% active;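 active means calcium fluorescence response, raw or row-and-column corrected B-score, differing from the plate sample mean either way at a set confidence level, mostly lower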
M1 agonist = agonists of M1 muscarinic receptor. CHO-M1 cells, Fluo-4 calcium fluorescence, agonist mode; active compounds read high. B-score at 10 µM. 64,000 tested, 3% active. AID 626;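 active means fluorescence rise, raw or as B-score row- and column-corrected plate score, outside the 99.7% band of its plate's samples, either direction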
RORa activator = activates the human nuclear receptor RORA; P35398; 65,000 tested, 1.5% active; activation, % at 10 µM; AID 560; CHO-K1 Gal4-RORA LBD luciferase reporter, luminescence; percent increase over mock-subtracted basal signal;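 active means activation above the mean of all tested compounds plus 3 SD, cut at about 49% in these data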
MT1-MMP txn act = activates MT1-MMP transcription | 86,000 tested, 0.16% active | HT1080 MT1-MMP promoter luciferase reporter, luminescence, overnight; active compounds read high | activation factor at 10 µM;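 active means activation factor of at least 2 for MT1-MMP transcription at 10 µM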
SF1 activator = activators of human nuclear receptor SF-1. Q13285. CHO-K1 Gal4-SF-1 LBD luciferase reporter; % increase over DMSO SF-1-specific signal. activation, % at 10 µM. 65,000 tested, 1.9% active;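 active means activation above the mean activation of all tested compounds plus 3 SD, cut at about 50% in these data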
Target sequence (Q13285 whole entry, looked up, the tested form may be a part): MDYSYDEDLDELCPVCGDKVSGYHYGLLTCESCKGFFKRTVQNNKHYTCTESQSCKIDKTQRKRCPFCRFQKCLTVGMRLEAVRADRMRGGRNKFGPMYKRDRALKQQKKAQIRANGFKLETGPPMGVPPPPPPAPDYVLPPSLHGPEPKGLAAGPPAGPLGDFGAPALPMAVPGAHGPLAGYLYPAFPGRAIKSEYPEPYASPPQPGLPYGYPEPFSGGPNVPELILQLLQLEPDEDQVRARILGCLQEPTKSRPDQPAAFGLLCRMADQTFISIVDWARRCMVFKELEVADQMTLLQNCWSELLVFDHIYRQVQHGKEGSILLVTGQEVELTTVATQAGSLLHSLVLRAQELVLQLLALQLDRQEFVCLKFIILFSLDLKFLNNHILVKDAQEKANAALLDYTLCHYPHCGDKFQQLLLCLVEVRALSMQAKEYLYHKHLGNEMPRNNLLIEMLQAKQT
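Assay system: CHO-K1 cells co-transfected with Gal4 DBD–human SF-1 LBD, 5xGal4 luciferase reporter; doses: 10 µM only; incubation: 20 h compound exposure at 37 °C after 1 h cell settling; signal: luciferase light emission; evaluation: percent activation versus DMSO; repeats: one test per compound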
Numbers stand for hits; - = inactive; . = no result given.

SMILES	M1 antag	M1 agonist	RORa activator	MT1-MMP txn act	SF1 activator
Clc1ccc(OCCSc2ncccn2)cc1	.	.	.	-	.
O=C(O)COCc1nc2ccccc2[nH]1	-	-	-	-	-
O=c1c2c(nc3cc(-c4cccc(Cl)c4)[nH]n13)CCC2	.	.	.	2	.
C=CCN=C1SC(CC)C(=O)N1S(=O)(=O)c1ccc(C)cc1 (configuration not stated)	.	.	.	-	.
Cc1cccnc1Nc1nc(-c2ccc(O)cc2O)cs1	-	-	-	-	51
CCOC(=O)CSc1nc2cc(C)ccc2cc1C#N	-	-	71	-	85
Cc1ccnc(NC(=O)CCC(=O)N(CC(=O)NCC2CCCO2)Cc2ccc(F)cc2)c1 (configuration not stated)	-	-	-	-	-
Cc1cccc(NC(=O)Nc2cccc(C#N)c2)n1	-	-	-	-	-
CCCC(=O)Nc1ccc(Br)cn1	.	.	.	-	.
O=C(NCC(c1cccs1)N1CCOCC1)c1cc2ccccc2o1 (configuration not stated)	-	-	-	.	-
COC(=O)CSc1nc(-c2cccs2)ccc1C#N	-	-	59.9	-	82.9
CCc1ccc2[nH]c(=O)c(C(c3nnnn3CCOC)N3CCN(c4ccccc4)CC3)cc2c1 (configuration not stated)	-	-	-	-	-
Cc1nc(C)c(-c2csc(Nc3cccnc3)n2)s1	-	-	-	-	-
Cc1cc(C)n(Cc2ccc(C(=O)O)cc2)n1	.	.	.	-	.
Cc1cc(C)n(-c2ccc(C(=O)Nc3nc4ccccc4s3)cc2)n1	-	-	49	-	-
O=C(Nc1ccccc1N1CCCC1)c1cc2ccccc2o1	-	-	-	2	-
NS(=O)(=O)c1ccc(Nc2nc(-c3ccc(O)cc3O)cs2)cc1	.	.	.	-	.
Cc1ccc(C2=N/C(=C\N3CCCCC3)C(=O)O2)cc1	.	.	.	-	.
COc1ccc(NC(=O)c2cnc3ccccn3c2=O)cc1OC	-	-	53	.	-
Clc1ccc(-c2nnc(-c3ccco3)o2)cc1	-	-	49.9	-	-
COc1cc2cc3c(N)c(C(=O)NCc4ccco4)sc3nc2cc1OC	-	-	80	-	-
CCC1CCCCN1C(=O)CSc1nnc(-c2ccco2)o1 (configuration not stated)	-	-	49	-	52
N#CCCn1c(Cl)nc2ccccc21	-	-	-	-	-
CC(C)c1ccccc1NC(=O)c1cccc(NC(=O)c2ccccc2)c1	.	.	.	-	.
Cc1ccc2c(c1)c1ncnc(N3CCC4(CC3)OCCO4)c1n2C	-	-	62	-	67
SMILES	M1 antag	M1 agonist	RORa activator	MT1-MMP txn act	SF1 activator
O=C(NCc1ccco1)c1ccc2ccccc2c1	-	-	67.5	-	-
COc1ccccc1-n1c(CNC(=O)c2ccco2)nnc1SCC(=O)Nc1ccc(F)cc1	-	-	-	-	-
Cc1cccc(/N=C/c2c(O)[nH]c3ccccc23)n1	-	-	86	-	103
CCN=C1SC(C(=O)Nc2ccc(Cl)c(Cl)c2)CC(=O)N1CC (configuration not stated)	-	-	-	-	-
CCC(=O)Nc1ccc(S(=O)(=O)Nc2cccc(C)c2)cc1OC	-	-	-	-	-
O=C(CSc1ncccn1)NCc1ccccc1Cl	-	-	-	-	68.3
CCOC(=O)c1c(C)nc2c3ccccc3ccn12	-	-	-	-	76
Cc1cc(NC(=O)c2cnn3cccnc23)no1	0.81	-	-	-	-
O=C(CSc1ncn[nH]1)Nc1nc(-c2ccccc2)ns1	-	-	-	-	54.6
COc1ccc(-c2nc3c(c(=O)n(C)c(=O)n3C)n2CC2CC(c3ccccc3)=NO2)cc1OC (configuration not stated)	-	4.7	-	-	-
CCOC(=O)CSc1nc2ccc(C)cc2cc1C#N	.	.	.	-	.
CCOc1ccc2cc(C#N)c(SCC(=O)N3CCOCC3)nc2c1	-	-	56	-	-
CCOC(=O)c1cc2c(=O)n3ccccc3nc2n(CCOC)c1=NC(=O)C(C)(C)C	.	.	-	-	-
Nc1nc(N)c2sc3nc4c(cc3c2n1)CCC4	-	-	56.1	-	57.1
Fc1ccccc1CSc1nnc(-c2cccs2)o1	-	-	50	-	92
Cc1ccccc1-n1nnnc1SC1CCOC1=O (configuration not stated)	-	-	-	-	-
COC(=O)c1ccccc1NC(=O)Cn1c(SC)c(F)cnc1=O	0.997	-	-	-	-
CCN(CCCNC(=O)c1cn(CC)c2ccc(S(=O)(=O)N(C)C)cc2c1=O)c1cccc(C)c1	-	-	62	-	-
O=C(C1CCN(S(=O)(=O)c2ccc3ccccc3c2)CC1)N1CCN(c2ncccn2)CC1	-	-	-	-	-
O=C(CN1C(=O)CCC1=O)Nc1nc(-c2nc3ccccc3s2)cs1	-	-	87	-	106
O=C(CCn1nnc2ccccc2c1=O)N[C@H](C(=O)O)c1ccccc1	-	-	-	-	-
COC(=O)CC(=O)CSc1nc2c(cc1C#N)CCCCC2	-	-	-	-	78
O=C1Nc2cc(Cl)cnc2N2CCCC12 (configuration not stated)	-	13	-	-	-
O=C(O)c1oc2ccc(Br)cc2c1-n1cccc1	-	-	-	-	-
COC(=O)[C@H]1C[C@@H]1[C@H](NC(=O)[C@@H]1CCCN1C(=O)OC(C)(C)C)c1ccccc1	.	.	.	-	.
SMILES	M1 antag	M1 agonist	RORa activator	MT1-MMP txn act	SF1 activator
CCC/S(CC1CC1(Cl)Cl)=N\S(=O)(=O)c1ccc(C)cc1 (configuration not stated)	.	.	.	-	.
COc1ccc(OCCSc2ncccn2)cc1	-	-	-	-	56
O=C(NC(CO)c1ccccc1)c1ccco1 (configuration not stated)	.	.	.	-	.
Cc1sc(/N=C/c2ccccc2O)c(C#N)c1C	.	.	.	2	.
O=C(Nc1nc(-c2ccccc2)cs1)c1cccs1	-	-	56.6	-	-
COC(=O)c1ccc(NC(=O)c2ccc3c(c2)OCO3)cc1	-	-	-	-	53.3
COc1ccc(C2c3cc(OC)c(OC)cc3CCN2C2CC(=O)N(c3ccccc3)C2=O)cc1OC (configuration not stated)	.	.	.	-	.
O=C(Nc1ccc(Cl)cc1)N1CC=CCC1	-	-	52	-	-
CCn1c(O)c(C=Nc2ccccc2)n(-c2ccccc2)c1=S	.	.	.	-	.
CC(C)C(=O)Nc1nc(-c2ccccc2)ns1	.	.	.	2	.
Cc1ccc(-c2nc3cccnc3s2)cc1NC(=O)c1ccco1	-	-	-	-	59
c1ccc(OCCOc2ncnc3sccc23)cc1	-	-	-	-	52.6
Cc1csc2ncc(C(=O)Nc3ccon3)c(=O)n12	-	-	-	-	-
